Results taken from ChEMBL document CHEMBL1154096, “Design, synthesis and anticancer evaluation of novel tetrahydroquinoline derivatives containing sulfonamide moiety” (Eur J Med Chem, 2009).
In brackets after ≈: the same amount, converted by molar mass.

System: MCF7
Assay: Cytotoxicity against human MCF7 cells after 48 hrs by SRB assay
Type: functional, cell-based
Details: MCF7, 48 h
In short: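 Cells seeded at 10⁴/well and left 24 h to attach. Compounds dissolved in DMSO, diluted in saline and added to the monolayer in triplicate wells per dose, then incubated 48 h at 37 °C in 5% CO₂. Cells were fixed and stained 30 min with 0.4% SRB in 1% acetic acid, washed four times with 1% acetic acid, and the dye recovered in Tris–EDTA. Absorbance was read, and surviving fraction plotted against concentration.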

Row | SMILES | IC50 [µg/mL]
1 | Cc1c2c(nc3[nH]c(=S)n(-c4ccc(S(N)(=O)=O)cc4)c(=N)c13)CC(C)(C)CC2=O | 4 (≈ 9.02 µM)
2 | Cc1c2c(nc3[nH]c(=S)n(-c4ccc(S(N)(=O)=O)cc4)c(=N)c13)CCCC2 | 0.95 (≈ 2.37 µM)
3 | Cc1cc(NS(=O)(=O)c2ccc(N/C=N/c3nc4c(c(C)c3C#N)CCCC4)cc2)no1 | 1.95 (≈ 4.33 µM)
4 | Cc1cc(NS(=O)(=O)c2ccc(N/C=N/c3nc4c(c(C)c3C#N)C(=O)CC(C)(C)C4)cc2)no1 | 1.9 (≈ 3.86 µM)
5 | Cc1c(C#N)c(/N=C/Nc2ccc(S(N)(=O)=O)cc2)nc2c1C(=O)CC(C)(C)C2 | 2.62 (≈ 6.37 µM)
6 | Cc1cc(NS(=O)(=O)c2ccc(-n3cnc4nc5c(c(C)c4c3=N)C(=O)CC(C)(C)C5)cc2)no1 | 2.6 (≈ 5.28 µM)
7 | Cc1c2c(nc3[nH]c(=S)n(-c4ccc(S(=O)(=O)NC(=N)N)cc4)c(=N)c13)CCCC2 | 1.28 (≈ 2.89 µM)
8 | Cc1c(C#N)c(/N=C/Nc2ccc(S(N)(=O)=O)cc2)nc2c1CCCC2 | > 10
9 | Cc1c2c(nc3[nH]c(=S)n(-c4ccc(S(=O)(=O)NC(=N)N)cc4)c(=N)c13)CC(C)(C)CC2=O | 5.17 (≈ 10.6 µM)
10 | Cc1cc(NS(=O)(=O)c2ccc(-n3c(=S)[nH]c4nc5c(c(C)c4c3=N)C(=O)CC(C)(C)C5)cc2)no1 | > 10
11 | Cc1cc(NS(=O)(=O)c2ccc(-n3c(=S)[nH]c4nc5c(c(C)c4c3=N)CCCC5)cc2)no1 | 2.62 (≈ 5.43 µM)
12 | Cc1c2c(nc3ncn(-c4ccc(S(N)(=O)=O)cc4)c(=N)c13)CC(C)(C)CC2=O | 1.5 (≈ 3.65 µM)
13 | Cc1c2c(nc3[nH]c(=S)n(-c4ccc(S(=O)(=O)Nc5ncccn5)cc4)c(=N)c13)CCCC2 | 1.48 (≈ 3.09 µM)
14 | Cc1c2c(nc3[nH]c(=S)n(-c4ccc(S(=O)(=O)Nc5ncccn5)cc4)c(=N)c13)CC(C)(C)CC2=O | 9.19 (≈ 17.6 µM)
